# Measured values: publication PMC3514014 (Molecular and biochemical parasitology, 2010)
# Where a SMILES comes first, the peptide text is derived from it. Where no end group is shown, it is not given here. The star is where a group is joined. ACC = NC(=O)Cc1cc(=O)oc2cc(N*)ccc12; AMC = Cc1cc(=O)oc2cc(N*)ccc12
# Legend:
# cathepsin C [1] = settings: cited from earlier work
# [2] = tested on: recombinant human cathepsin C; format: biochemical; settings: for Km / kcat: 25 °C, pH 6.0, 30 mM chloride, mean ± SD, triplicate
# [3] = target: T1, recombinant DPAP1 (rDPAP1) (Plasmodium falciparum, UniProt Q8IIJ9); format: biochemical; settings: for Km / kcat: rDPAP1, 25 °C, pH 6.0, 30 mM chloride, mean ± SD, triplicate, NH = no hydrolysis; for hydrolysis of the substrate: recombinant DPAP1, concentrations up to 500 μM
# T1 sequence (Q8IIJ9 28-209 limits assumed): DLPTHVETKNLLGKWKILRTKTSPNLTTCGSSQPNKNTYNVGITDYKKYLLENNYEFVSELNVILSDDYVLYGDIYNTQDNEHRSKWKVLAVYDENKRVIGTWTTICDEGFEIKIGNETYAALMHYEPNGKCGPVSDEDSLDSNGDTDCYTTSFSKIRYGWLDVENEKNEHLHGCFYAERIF
# T1 sequence (Q8IIJ9 370-599 limits assumed): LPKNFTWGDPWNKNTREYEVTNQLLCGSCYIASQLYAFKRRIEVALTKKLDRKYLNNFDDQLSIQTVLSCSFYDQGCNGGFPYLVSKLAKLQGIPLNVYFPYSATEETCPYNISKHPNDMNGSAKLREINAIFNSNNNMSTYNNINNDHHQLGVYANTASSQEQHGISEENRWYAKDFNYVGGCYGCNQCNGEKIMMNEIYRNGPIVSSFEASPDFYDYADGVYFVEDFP
# T1 sequence (Q8IIJ9 600-700 limits assumed): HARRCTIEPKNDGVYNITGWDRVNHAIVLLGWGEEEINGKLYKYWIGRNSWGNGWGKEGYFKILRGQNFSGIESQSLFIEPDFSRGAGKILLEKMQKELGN
# [4] = target: T1, recombinant DPAP1 (rDPAP1); experiment: Inhibition of recombinant DPAP1; format: biochemical
# In short: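 Recombinant E. coli-expressed DPAP1-His6, activated by TEV cleavage, at 0.8 nM. Run at 25 °C in 50 mM sodium MES pH 6.0 with 2 mM dithiothreitol and 1 mM EDTA, total chloride held at 30 mM with NaCl. Fluorogenic release read against an AMC standard, in triplicate. Rates taken from linear progress-curve segments after ~15 min lag; Ki by Dixon method.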
# native DPAP1 (nDPAP1) [5] = target: T2, native DPAP1 (nDPAP1) (Plasmodium falciparum, UniProt Q8IIJ9); format: biochemical; settings: for hydrolysis of the substrate: native DPAP1, concentrations up to 500 μM; for kcat: nDPAP1, 25 °C, pH 6.0, 30 mM chloride, mean ± SD, triplicate, NH = no hydrolysis
# T2 sequence (Q8IIJ9 28-209 limits assumed): T1 sequence (Q8IIJ9 28-209 limits assumed)
# T2 sequence (Q8IIJ9 370-599 limits assumed): T1 sequence (Q8IIJ9 370-599 limits assumed)
# T2 sequence (Q8IIJ9 600-700 limits assumed): T1 sequence (Q8IIJ9 600-700 limits assumed)
# cathepsin C [6] = settings: cited from earlier work; remark: listed apart in the source
# cathepsin C [7] = experiment: Inhibition of cathepsin C under the DPAP1 assay conditions; format: biochemical, human; settings: assay conditions used for DPAP1
# native DPAP1 (nDPAP1) [8] = target: T2, native DPAP1 (nDPAP1); experiment: Inhibition of native DPAP1; format: biochemical; settings: Fig. 4 and Fig. S4, stated in words
# [9] = recombinant DPAP1, Fig. 4 and Fig. S4, stated in words
compound,measurement,setting,value
NC(Cc1ccccc1)C(=O)NCC(=O)O (racemic) [DL-Phe-Gly],inhibition of cathepsin C,cathepsin C [1],competitively inhibited
Cc1cc(=O)oc2cc(NC(=O)[C@H](CCCN=C(N)N)NC(=O)[C@@H](N)CCCN=C(N)N)ccc12 [Arg-Arg-AMC] (H-Arg-Arg-{AMC}),turnover of the substrate,[2],no turnover
CC[C@H](C)[C@H](N)C(=O)N[C@@H](CCCNC(=N)N)C(=O)Nc1ccc2c(CC(N)=O)cc(=O)oc2c1 [Ile-Arg-ACC],Km,[2],28 ± 2 µM
same,kcat,[2],17 ± 1 s⁻¹
same,Km,[3],3.9 ± 0.2 µM
same,kcat,[3],0.072 ± 0.003 s⁻¹
N[C@@H](Cc1ccccc1)C(=O)N[C@@H](Cc1ccccc1)C(=O)O [L-Phe-L-Phe] (H-Phe-Phe-OH),inhibition of cathepsin C,cathepsin C [1],competitively inhibited
N=C(N)NCCC[C@H](NC(=O)[C@@H](N)Cc1ccccc1)C(=O)Nc1ccc2c(CC(N)=O)cc(=O)oc2c1 [Phe-Arg-ACC] (H-Phe-Arg-{ACC}),mode of inhibition,"[4]; rDPAP1, hydrolysis of Pro-Arg-AMC, Dixon analysis",purely competitive
same,Ki,"[4]; rDPAP1, inhibition of hydrolysis of Pro-Arg-AMC, Dixon analysis",2.2 µM
same,hydrolysis of the substrate,native DPAP1 (nDPAP1) [5],no hydrolysis was observed
same,kinetic behaviour as substrate,[2]; Fig. S3,substrate inhibition was observed
same,hydrolysis of the substrate,[3],no hydrolysis was observed
Cc1cc(=O)oc2cc(NC(=O)[C@H](CCCN=C(N)N)NC(=O)[C@@H]3CCCN3)ccc12 [Pro-Arg-AMC] (H-Pro-Arg-{AMC}),kcat,native DPAP1 (nDPAP1) [5],6.2 ± 0.4 s⁻¹
same,Km,[2],130 ± 10 µM
same,kcat,[2],490 ± 10 s⁻¹
same,Km,[3],79 ± 2 µM
same,kcat,[3],1.8 ± 0.1 s⁻¹
CC(C)[C@H](N)C(=O)N[C@@H](CCCNC(=N)N)C(=O)Nc1ccc2c(CC(N)=O)cc(=O)oc2c1 [Val-Arg-ACC] (H-Val-Arg-{ACC}),kcat,native DPAP1 (nDPAP1) [5],3.5 ± 0.1 s⁻¹
same,Km,[2],51 ± 8 µM
same,kcat,[2],180 ± 10 s⁻¹
same,Km,[3],20 ± 1 µM
same,kcat,[3],0.72 ± 0.02 s⁻¹
Cc1cc(=O)oc2cc(NC(=O)C(Cc3ccccc3)NC(=O)C(N)C(C)C)ccc12 (stereo not drawn) [Val-Phe-AMC] (H-Val-Phe-{AMC}; configuration not given here),increase in kcat/Km relative to Pro-Phe-AMC,cathepsin C [6],10 fold
"CC[C@H](N)C(=O)NNC(=O)N[C@@H](CCc1ccccc1)C(=O)N[C@@H](C)Cc1cccc(F)c1 [compound 1, 1-(2S-2-aminobutanoyl)-4-{2S-N-[2S-3-(m-fluorophenyl)propan-2-yl-amide]-4-phenylbutan-2-yl-amide}semicarbazide]",Ki,[4]; [9],sub-nanomolar
same,type of inhibition,cathepsin C [7],"slow, tight-binding inhibitor"
same,Ki,native DPAP1 (nDPAP1) [8],sub-nanomolar
"CC[C@H](N)C(=O)NC(C#N)Cc1ccccc1 (stereo partly shown) [compound 2, S-2-aminobutyryl-phenylalanine-nitrile]",Ki,[4]; [9],single-digit nanomolar
same,Ki,native DPAP1 (nDPAP1) [8],single-digit nanomolar
NC(=O)[C@@H](N)Cc1ccccc1 [phenylalaninamide],inhibition of cathepsin C,cathepsin C [1],competitively inhibited
Arg-Arg-{ACC},hydrolysis of the substrate,native DPAP1 (nDPAP1) [5],no hydrolysis was observed
same,hydrolysis of the substrate,[3],no hydrolysis was observed
